Measurements gathered from unrelated publications.
Target: Serine/threonine-protein kinase 24 (STK24, Homo sapiens, UniProt Q9Y6E0)

The inhibition of `COCc1c(-c2cc3cc(C)cc(OC)c3s2)c2c(N)ncnn2c1CN1CCNC(=O)C1` is reported as 90.6% (cell-free assay, competition with immobilised ligand; 1 µM).
With `COc1ncccc1-c1cnn2ccc(N3CCN(C(=O)OC(C)C)CC3)nc12` the remaining binding was 84% (binding, competition with immobilised ligand; 1 µM).
`N#CC1(c2ccccn2)CCN(Cc2cc(C(=O)O)c(=O)n3ccccc23)CC1` has a remaining binding of 100% (cell-free assay, competition with immobilised ligand; 1 µM).
The remaining signal of `O=c1[nH]c2ccccc2n1C1CCN(Cc2ccc(-c3[nH]c4cc5ncnc5cc4nc3-c3ccccc3)cc2)CC1` is reported as 90.7% (cell-free assay; 0.5 µM).
`Cn1cncc1[C@@](O)(COc1ccc(C#N)cc1-c1ccc(OC(F)(F)F)cc1)c1ccc(C#N)cc1` has a remaining binding of 100% (cell-free assay, competition with immobilised ligand; 1 µM).
`Cn1cc(-c2cccc(N3CCc4c(sc5c4CC(C)(C)C5)C3=O)c2CO)cc(Nc2ccncn2)c1=O` gave an inhibition of 3% (enzyme activity, inhibitor; 1 µM).
The remaining binding of `Cc1nn(C)cc1-c1nc2c(N3CCN(Cc4ccc(Cl)cc4)CC3)c(Cl)cnc2[nH]1` is reported as 85% (binding, competition with immobilised ligand; 1 µM).
`Nc1ncc(-c2nc(N3CCOCC3)nc(N3CCOCC3)n2)c(C(F)F)n1` has a remaining binding of 91% (binding, competition with immobilised ligand; 10 µM).
For `Cn1cc(-c2cc(F)cc(N3CCn4c(cc5c4CCCC5)C3=O)c2CO)cc(Nc2ccc(N3CCN(C4COC4)CC3)cn2)c1=O`, the inhibition was 18% (enzyme activity, inhibitor; 0.1 µM).
`CC(C)(C)c1cc(C=C(C#N)C#N)cc(Br)c1O` gave a remaining activity of 96.3% (enzyme activity, inhibitor; 0.5 µM).
